M1 antagonist: M1 muscarinic receptor (rat) antagonism; P08482; CHO-M1 cells, Fluo-4 calcium, ACh EC80 antagonist mode; active compounds read low; B-score at 10 µM; 3.4% of 64,000 active; AID 628;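 active means calcium fluorescence response, raw or row-and-column corrected B-score, differing from the plate sample mean either way at a set confidence level, mostly lower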
Target sequence (P08482 whole entry, looked up): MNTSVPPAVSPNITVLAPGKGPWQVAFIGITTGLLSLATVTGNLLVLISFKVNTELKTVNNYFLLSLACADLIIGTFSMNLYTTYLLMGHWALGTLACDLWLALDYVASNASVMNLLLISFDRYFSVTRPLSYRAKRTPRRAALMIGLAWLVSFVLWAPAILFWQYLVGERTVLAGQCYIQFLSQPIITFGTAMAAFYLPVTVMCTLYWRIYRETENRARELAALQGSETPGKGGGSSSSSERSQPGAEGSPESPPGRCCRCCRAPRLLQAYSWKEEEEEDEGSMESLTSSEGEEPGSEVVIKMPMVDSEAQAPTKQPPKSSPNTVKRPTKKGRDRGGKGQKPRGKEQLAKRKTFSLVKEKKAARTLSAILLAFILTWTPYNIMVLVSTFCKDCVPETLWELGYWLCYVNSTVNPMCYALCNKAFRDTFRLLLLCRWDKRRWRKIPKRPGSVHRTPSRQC
SF-1 act: activates the human nuclear receptor SF-1 | Q13285 | CHO-K1 Gal4-SF-1 LBD luciferase reporter; % increase over DMSO SF-1-specific signal | activation, % at 10 µM | 1.9% of 65,000 active | AID 522;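 active means activation above the mean activation of all tested compounds plus 3 SD, cut at about 50% in these data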
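Material: Gal4–SF-1 LBD one-hybrid luciferase reporter in CHO-K1 cells | Amount: 4,000 cells per well | Compound dosing: 10 µM single point, 1% DMSO | Schedule: 20 h compound treatment, 37 °C | Measured by: SteadyLite luciferase luminescence | Evaluation: Percent activation versus DMSO | Control set: DMSO-treated SF-1-transfected cells as negative, DMSO-treated mock-transfected cells lacking SF-1 as background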
MT1-MMP txn act: MT1-MMP promoter transcription activation. HT1080 MT1-MMP promoter luciferase reporter, luminescence, overnight; active compounds read high. activation factor at 10 µM. 0.16% of 86,000 active;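 active means activation factor of at least 2 for MT1-MMP transcription at 10 µM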
RORA act: activators of human nuclear receptor RORA. P35398. AID 560. activation, % at 10 µM. CHO-K1 Gal4-RORA LBD luciferase reporter, luminescence; percent increase over mock-subtracted basal signal. 1.5% of 65,000 active;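 active means activation above the mean of all tested compounds plus 3 SD, cut at about 49% in these data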
M1 agonist: agonists of M1 muscarinic receptor. CHO-M1 cells, Fluo-4 calcium fluorescence, agonist mode; active compounds read high. 3% of 64,000 active. B-score at 10 µM. AID 626;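 active means fluorescence rise, raw or as B-score row- and column-corrected plate score, outside the 99.7% band of its plate's samples, either direction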
Each line names hits and unclear results; the compound was inactive in the other large screens. The list is not random: actives were taken first. Their share in the collection is about 6.3%.

Cc1cc(NC(=O)CN2CCc3ccccc3C2)nc2c1c(=O)oc1ccccc12	none (no result: MT1-MMP txn act)
CCCNc1nc(Nc2ccc(C)cc2)nc(N2CCCC2)n1	none (no result: M1 antagonist, SF-1 act, RORA act, M1 agonist)
CCC(C)OC(=O)c1[nH]c2c(c1C)C(=O)CC(c1ccc(N(C)C)cc1)C2 (configuration not stated)	SF-1 act 56.8
CCC(=O)Nc1nc2ccc3nc(C)sc3c2s1	SF-1 act 56, RORA act 82
CN(C(=O)c1ccccn1)c1nnc(-c2cnccn2)s1	SF-1 act 69.9
COc1cc(CN2CCN(S(=O)(=O)c3ccc(NC(C)=O)cc3)CC2)cc(OC)c1O	none
O=C(CC(=O)c1ccccc1)Nc1ccc2c(c1)OCCO2	SF-1 act 61
COc1ccc(-c2noc(CCC(=O)O)n2)cc1	none (no result: M1 antagonist, SF-1 act, RORA act, M1 agonist)
CCC/C=C(\CCC)C(NC(=O)c1ccco1)c1ccc(C(=O)OC)cc1 (configuration not stated)	none (no result: M1 antagonist, SF-1 act, RORA act, M1 agonist)
c1ccc(-c2nc3nc4ccccc4nc3n2Cc2ccco2)cc1	RORA act 62
O=C(CN1C(=O)c2ccccc2C1=O)N1CCCCC1	none
COc1ccc(CNc2ccc(C(=O)O)cc2)cc1	SF-1 act 78.0
Cc1csc(NC(=O)CCn2c(=O)sc3ccccc32)n1	none
O=C(Nc1ccccc1)Nc1ccccn1	none
COc1ccc(C(O)P(=O)(O)CCc2ccccc2)cc1 (configuration not stated)	RORA act 52
O=C(c1cc(-c2ccc3c(c2)OCO3)on1)N1CCN(c2ccccc2)CC1	RORA act 69.7
COCCNC(=O)C(c1ccccc1C)N(C(=O)Cn1nnc2ccccc21)c1cccnc1 (configuration not stated)	none (no result: M1 antagonist, SF-1 act, RORA act, M1 agonist)
COc1ccc(C(O)C(CC(=O)NCCCOC(C)C)C(=O)NCCCOC(C)C)cc1OC (configuration not stated)	none
COc1ccc(NC(=O)NS(=O)(=O)c2ccc(C)cc2)c(OC)c1	none
N#CC(C(=O)NC1CCCCC1)c1nc2ccccc2nc1N1CCCCC1 (configuration not stated)	M1 agonist 49.5 (no result: MT1-MMP txn act)
N#Cc1nc(-c2ccco2)oc1N1CCc2ccccc2C1	M1 agonist 3.9
CCC1Oc2ccccc2N(CC(=O)Nc2ccc(OC)cc2OC)C1=O (configuration not stated)	none
COc1ccc(NC(=O)Nc2cccc(OC)c2)cc1	RORA act 68
COc1ccc2c(c1OC)C(=O)N(c1nccs1)C2	SF-1 act 75.2
CC(C)C(=O)Nc1ccc(NC(=O)c2cc3ccccc3o2)cc1	RORA act 59.4
Cc1cc(=O)[nH]c(N2CCc3ccccc3C2)n1	none (no result: M1 antagonist, SF-1 act, RORA act, M1 agonist)
O=C(CSc1ncn(-c2ccccc2)n1)c1cccs1	RORA act 48.7
O=C(O)CCC(=O)c1ccc2c(c1)OCCO2	none
O=C1C2ON(c3ccccc3)C(c3ccccn3)C2C(=O)N1c1ccc(Br)cc1 (configuration not stated)	none
CCN1CC2=C(OC(N)=C(C#N)C2c2cccs2)/C(=C/c2cccs2)C1 (configuration not stated)	none
CCn1c(=O)cc(SCC(=O)N2CCN(c3ccccc3F)CC2)c2ccccc21	none (no result: M1 antagonist, SF-1 act, RORA act, M1 agonist)
CC(C)CC(NS(=O)(=O)c1ccc2c(c1)oc(=O)n2C)C(=O)NCc1cccnc1 (configuration not stated)	none
CCc1ccc(NC(=O)c2cnc3n(c2=O)CCS3)cc1	SF-1 act 50
COC(=O)C12CC3CC(C1)CC(n1cnc(Cl)n1)(C3)C2	MT1-MMP txn act 2.3 (no result: M1 antagonist, SF-1 act, RORA act, M1 agonist)
Cc1ccc(Cn2nnc3c(=O)n(CC(=O)OCc4ccccc4)cnc32)cc1	none
Cc1ccccc1C(=O)Nc1nncs1	none (no result: M1 antagonist, SF-1 act, RORA act, M1 agonist)
COc1ccc(C2C(C(C)=O)=C(O)C(=O)N2c2nccs2)cc1OC (configuration not stated)	none
N#Cc1c(NC(=O)c2ccc(Br)o2)n(-c2ccccc2)c2nc3ccccc3nc12	M1 agonist 42.3
O=C(Cn1cnc2ccccc2c1=O)OCC(=O)c1ccc2c(c1)OCCO2	none
CCCc1cc(=O)[nH]c(SCC(=O)c2cc(C)n(C)c2C)n1	none (no result: M1 antagonist, SF-1 act, RORA act, M1 agonist)
CCCCN(CCCC)c1cc(C)nc(-c2ccccc2O)n1	none (no result: M1 antagonist, SF-1 act, RORA act, M1 agonist)
CCCNC(=O)c1cc(-c2ccco2)on1	none
O=C(c1cc(-c2cccs2)on1)N1CCCc2ccccc21	none
COc1ccc(C(=O)N(Cc2ccco2)C(C(=O)NC2CCCC2)c2ccc(O)cc2)cc1OC (configuration not stated)	M1 agonist 2.6
O=C(Nc1ccc(-c2cn3ccsc3n2)cc1)C1COc2ccccc2O1 (configuration not stated)	SF-1 act 57
Cc1c(C(=O)NCC(C)C)sc2nc(-c3ccc(F)cc3)cn12	RORA act 70.9
c1cc(Nc2ncnc3sccc23)cc(-c2nnc3n2CCCCC3)c1	none
O=C(Nc1ccc2nc3n(c(=O)c2c1)CCCCC3)c1ccccn1	RORA act 54
CCOc1ccccc1Oc1coc2cc(O)ccc2c1=O	none
O=C(NCCCN1CCOCC1)[C@@H]1CSC2c3ccccc3C(=O)N21 (some centres not stated)	none
CSc1ccc(S(=O)(=O)Nc2ccc3c(c2)OCCO3)cc1	none (no result: MT1-MMP txn act)
COc1ccc(C(=O)Nc2ccc(Cl)cn2)cc1Cl	none
O=C(CCC(=O)c1ccc[nH]1)c1ccc(Cl)cc1	SF-1 act 52
Cn1c(SCc2ccc(F)cc2)nnc1-c1ccccn1	SF-1 act 64
CCNc1nc(N)nc(Oc2ccc(C(=O)OC)cc2)n1	RORA act 56 (no result: MT1-MMP txn act)
COc1ccc2nc(SCC(=O)N3CCNC3=O)[nH]c2c1	SF-1 act 65
O=C(Cn1cnc2ccccc2c1=O)NCCC(=O)Nc1ccc2c(c1)OCCO2	none
COc1ccc(-c2csc(NC(=O)C3CCCCN3S(=O)(=O)c3ccccc3)n2)cc1 (configuration not stated)	none (no result: M1 antagonist, SF-1 act, RORA act, M1 agonist)
CCCCNC(=O)C(C#N)c1nc2ccccc2nc1N1CCN(c2ccccc2F)CC1 (configuration not stated)	M1 agonist 36
COc1ccccc1NC(=O)c1cc2ccc(O)cc2o/c1=N\O	none
CC1=CC(C#N)(C#N)C(C#N)(C#N)C(c2ccccc2)N1 (configuration not stated)	M1 agonist 25
O=c1oc2ccccc2n1CCCOc1ccccc1	SF-1 act 57.4, RORA act 49.3
COc1ccc(CCN(Cc2cc3cc(C)ccc3[nH]c2=O)C(=O)N2CCCC2)cc1OC	none
COc1ccc(NC(=O)Nc2cc(C)ccc2OC(F)F)c(OC)c1	M1 antagonist 2
CCOc1ccc(-c2nc(-c3ccccc3C)no2)cc1	none
